Reference: ChEMBL document CHEMBL1806414, “Synthesis and anticonvulsant activity of 7-phenyl-6,7-dihydro-[1,2,4]triazolo[1,5-a]pyrimidin-5(4H)-ones and their derivatives” (Eur J Med Chem, 2011)
Activity calls are given as the source filed them. The rule behind the calls is not given here.

Assays:
Mus musculus [1] = test: Anticonvulsant activity in Kunming mouse assessed as protection against maximal electric shock-induced seizures at 30 mg/kg, ip measured after 0.5 hrs; format: functional, organism-based; design: dose 30 mg/kg
How it was run: (§1)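 KunMing mice (18–22 g), compounds dissolved in DMSO, given i.p. at 30, 100 and 300 mg/kg, three mice per dose. Current applied through corneal electrodes for 0.2 s at 0.5 h and 4 h after dosing. Protection is abolition of tonic hind-leg extension, scored as protected/tested.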

Mus musculus [2] = test: Anticonvulsant activity in Kunming mouse assessed as protection against maximal electric shock-induced seizures at 30 mg/kg, ip measured after 4 hrs; format: functional, organism-based; design: dose 30 mg/kg; how it was run: as §1
Mus musculus [3] = test: Anticonvulsant activity in Kunming mouse assessed as protection against maximal electric shock-induced seizures at 300 mg/kg, ip measured after 0.5 hrs; format: functional, organism-based; design: dose 300 mg/kg; how it was run: as §1
Mus musculus [4] = test: Anticonvulsant activity in Kunming mouse assessed as protection against maximal electric shock-induced seizures at 300 mg/kg, ip measured after 4 hrs; format: functional, organism-based; design: dose 300 mg/kg; how it was run: as §1
Mus musculus [5] = test: Anticonvulsant activity in Kunming mouse assessed as protection against maximal electric shock-induced seizures at 100 mg/kg, ip measured after 4 hrs; format: functional, organism-based; design: dose 100 mg/kg; how it was run: as §1
Mus musculus [6] = test: Anticonvulsant activity in Kunming mouse assessed as protection against maximal electric shock-induced seizures at 100 mg/kg, ip measured after 0.5 hrs; format: functional, organism-based; design: dose 100 mg/kg; how it was run: as §1
Mus musculus [7] = test: Anticonvulsant activity against maximal electric shock-induced seizures in ip dosed Kunming mouse assessed as median effective dose; format: functional
How it was run: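 Phase-II MES test in KunMing mice (18–22 g), DMSO vehicle, corneal electrode stimulus 0.2 s. Groups of 10 mice got a range of i.p. doses until at least three points fell within 10–90% seizure protection, giving the median effective dose. Endpoint is abolition of tonic hind-leg extension.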

SMILES	Activity (Mus musculus [1])	Activity (Mus musculus [2])	Activity (Mus musculus [3])	Activity (Mus musculus [4])	Activity (Mus musculus [5])	Activity (Mus musculus [6])	ED50 (Mus musculus [7])
O=C1CC(c2ccccc2Br)n2ccnc2N1 (centres undefined)	inactive	inactive	Active	inactive	inactive	–	–
COc1ccccc1C1CC(=O)Nc2ncnn21 (centres undefined)	inactive	inactive	–	inactive	inactive	inactive	–
O=C1CC(c2ccc(F)cc2)n2ncnc2N1 (centres undefined)	inactive	inactive	–	inactive	inactive	inactive	–
Cc1ccc(C2CC(=O)Nc3ncnn32)cc1 (centres undefined)	inactive	inactive	Active	inactive	inactive	–	–
O=C1CC(c2cccc(F)c2)n2ncnc2N1 (centres undefined)	inactive	inactive	–	inactive	inactive	inactive	–
O=C1CC(c2ccccc2Br)n2c(nc3ccccc32)N1 (centres undefined)	inactive	inactive	inactive	inactive	inactive	inactive	–
O=C1CC(c2ccccc2)n2c(nc3ccccc32)N1 (centres undefined)	inactive	inactive	inactive	inactive	inactive	inactive	–
O=C1CC(c2ccccc2Cl)n2ccnc2N1 (centres undefined)	inactive	inactive	Active	inactive	inactive	–	–
CCCCCCN1C(=O)CC(c2ccccc2)n2ncnc21 (centres undefined)	inactive	inactive	–	inactive	inactive	–	–
O=C1CC(c2ccc(Br)cc2)n2ncnc2N1 (centres undefined)	inactive	inactive	–	inactive	inactive	inactive	–
COc1ccc(C2CC(=O)Nc3ncnn32)cc1 (centres undefined)	inactive	inactive	–	inactive	inactive	inactive	–
O=C1CC(c2ccc(Cl)cc2)n2ncnc2N1 (centres undefined)	inactive	inactive	Active	inactive	inactive	–	–
CCC1(c2ccccc2)C(=O)NC(=O)NC1=O [PHENOBARBITAL]	–	–	–	–	–	–	21.8 mg/kg
O=C1CC(c2ccccc2Cl)n2c(nc3ccccc32)N1 (centres undefined)	inactive	inactive	inactive	inactive	inactive	inactive	–
CN1C(=O)CC(c2ccccc2)n2ncnc21 (centres undefined)	inactive	inactive	Active	inactive	inactive	–	–
O=C1CC(c2ccccc2F)n2c(nc3ccccc32)N1 (centres undefined)	inactive	inactive	inactive	inactive	inactive	inactive	–
O=C1CC(c2ccccc2)n2ncnc2N1Cc1ccccc1 (centres undefined)	inactive	inactive	–	inactive	inactive	–	–
O=C1CC(c2ccc(Cl)cc2Cl)n2ncnc2N1 (centres undefined)	inactive	inactive	inactive	inactive	inactive	inactive	–
